# Active and inactive are the calls of the source. The calls are words filed in the database; no cut-off is given here.
# Columns and labels:
# Pediococcus [1] = experiment: Antibacterial activity against chlorguanide triazine-resistant Pediococcus cerevisiae ATCC 808 assessed as reduction in growth in presence of 0.001 ug/ml folinic acid; assay type: functional
# How it was run: (§1)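 Folate-requiring strains grown in medium with folic acid, 0.002 µg/ml for S. faecium and 0.001 µg/ml for L. casei; P. cerevisiae given folinic acid, 0.001 µg/ml. Resistant substrains came from serial transfer in rising chlorguanide triazine, and the most resistant were used. Compounds tested up to 1000 µg/ml, or 100 µg/ml when supply was limited. Growth read as Klett turbidity; IC50 is the µM concentration giving 50% growth inhibition.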
# Pediococcus [2] = experiment: Antibacterial activity against sensitive Pediococcus cerevisiae ATCC 808 assessed as reduction in growth in presence of 0.001 ug/ml folinic acid; assay type: functional
# How it was run: (§2)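 P. cerevisiae grown with folinic acid at 0.001 μg/ml in the earlier-described medium. Turbidity read on a Klett-Summerson colorimeter. IC50 is the micromolar concentration reducing growth to 50% of control. Top concentration was 1000 μg/ml, or 100 μg/ml when supply was limited.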
# Pediococcus [3] = experiment: Fold increase in resistance, ratio of IC50 for chlorguanide triazine-resistant Pediococcus cerevisiae ATCC 808 to IC50 for sensitive Pediococcus cerevisiae ATCC 808; assay type: functional
# How it was run: (§3)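 Resistant substrains were made by serial transfer in rising concentrations of cycloguanil, and the most resistant isolate of each organism was used. Both strains were assayed turbidimetrically under identical conditions. FIR = IC50 of the resistant strain divided by IC50 of the sensitive parent.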
# Lacticaseibacillus casei [4] = experiment: Antibacterial activity against sensitive Lactobacillus casei ATCC 7469 assessed as reduction; assay type: functional, organism-based; how it was run: as §1
# [5] = Antibacterial activity against chlorguanide triazine-resistant Pediococcus cerevisiae ATCC 808 assessed as reduction in growth; assay type: functional; how it was run: as §1
# Enterococcus faecium [6] = experiment: Fold increase in resistance, ratio of IC50 for chlorguanide triazine-resistant Streptococcus faecium ATCC 8043 to IC50 for sensitive Streptococcus faecium ATCC 8043; assay type: functional
# How it was run: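 Resistant S. faecium substrain raised by serial transfer in increasing chlorguanide triazine. IC50 (µM, 50% growth inhibition by turbidity) was found for resistant and parent strains in folic acid (0.002 µg/ml) medium. Fold increase taken as IC50 resistant / IC50 sensitive.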
# Enterococcus faecium [7] = experiment: Antibacterial activity against chlorguanide triazine-resistant Streptococcus faecium ATCC 8043 assessed as reduction in growth in presence of 0.002 ug/ml folic acid; assay type: functional, organism-based; how it was run: as §1
# Escherichia coli [8] = experiment: Antibacterial activity against sensitive Escherichia coli ATCC 10536 assessed as reduction in growth in presence of p-aminobenzoic acid; assay type: functional, organism-based
# How it was run: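 Reversal test. Drug inhibition was challenged with PABA in Sahyun et al. medium plus 0.6% acid-hydrolyzed casein. Growth read as turbidity on a Klett-Summerson colorimeter. Scored as reversal or nonreversal of the drug inhibition.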
# Escherichia coli [9] = experiment: Antibacterial activity against sensitive Escherichia coli ATCC 10536 assessed as reduction in growth; assay type: functional, organism-based
# How it was run: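 Growth inhibition in Sahyun et al. medium plus 0.6% acid-hydrolyzed casein. Growth read as turbidity on a Klett-Summerson photoelectric colorimeter. IC50 is the micromolar concentration giving 50% growth inhibition. Top concentration was 1000 μg/ml, or 100 μg/ml when compound was limited.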
# Lacticaseibacillus casei [10] = experiment: Antibacterial activity against sensitive Lactobacillus casei ATCC 7469 assessed as reduction in growth in presence of 0.001 ug/ml folic acid; assay type: functional, organism-based
# How it was run: (§4)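 Folate-requiring strains in the medium of the earlier assay method. Folic acid was 0.002 μg/ml for S. faecium and 0.001 μg/ml for L. casei. Turbidity read on a Klett-Summerson colorimeter. IC50 is the micromolar concentration reducing growth to 50% of control. Top concentration was 1000 μg/ml, or 100 μg/ml if supply was limited.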
# Enterococcus faecium [11] = experiment: Antibacterial activity against chlorguanide triazine-resistant Streptococcus faecium ATCC 8043 assessed as reduction in growth; assay type: functional, organism-based; how it was run: as §1
# Lacticaseibacillus casei [12] = experiment: Antibacterial activity against chlorguanide triazine-resistant Lactobacillus casei ATCC 7469 assessed as reduction in growth in presence of 0.001 ug/ml folic acid; assay type: functional, organism-based; how it was run: as §1
# Enterococcus faecium [13] = experiment: Antibacterial activity against sensitive Streptococcus faecium ATCC 8043 assessed as reduction in growth in presence of 0.002 ug/ml folic acid; assay type: functional, organism-based; how it was run: as §4
# [14] = Antibacterial activity against sensitive Pediococcus cerevisiae ATCC 808 assessed as reduction; assay type: functional; how it was run: as §2
# Enterococcus faecium [15] = experiment: Antibacterial activity against sensitive Streptococcus faecium ATCC 8043 assessed as reduction in growth; assay type: functional, organism-based; how it was run: as §1
# Lacticaseibacillus casei [16] = experiment: Antibacterial activity against chlorguanide triazine-resistant Lactobacillus casei ATCC 7469 assessed as reduction in growth; assay type: functional, organism-based; how it was run: as §1
# Plasmodium berghei [17] = experiment: Antimalarial activity against Plasmodium berghei infected in sc dosed mouse assessed as active dose required to increase of 100% in mean survival time; assay type: functional; details: read-out: MED
# How it was run: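 Mice received a standard blood-induced P. berghei inoculum and were then treated with one subcutaneous dose of compound suspended in peanut oil. The minimum active dose is the lowest dose that raised mean survival time by 100%.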
# Lacticaseibacillus casei [18] = experiment: Fold increase in resistance, ratio of IC50 for chlorguanide triazine-resistant Lactobacillus casei ATCC 7469 to IC50 for sensitive Lactobacillus casei ATCC 7469; assay type: functional; how it was run: as §3
# Plasmodium berghei [19] = experiment: Antimalarial activity against Plasmodium berghei infected in sc dosed mouse assessed as dose required to survivors for period of 60 days; assay type: functional
# How it was run: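 Mice infected with a blood-induced P. berghei inoculum were given one subcutaneous dose in peanut oil. Survivors at 60 days counted as cured. The minimum curative dose is the lowest dose that cured any mouse.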
SMILES,inhibition (Pediococcus [1]),inhibition (Pediococcus [2]),Ratio IC50 (Pediococcus [3]),IC50 (Lacticaseibacillus casei [4]),IC50 [5],Ratio IC50 (Enterococcus faecium [6]),inhibition (Enterococcus faecium [7]),inhibition (Escherichia coli [8]),IC50 (Escherichia coli [9]),inhibition (Lacticaseibacillus casei [10]),IC50 (Enterococcus faecium [11]),inhibition (Lacticaseibacillus casei [12]),inhibition (Enterococcus faecium [13]),IC50 [14],IC50 (Enterococcus faecium [15]),IC50 (Lacticaseibacillus casei [16]),minimal effective dose (Plasmodium berghei [17]),Ratio IC50 (Lacticaseibacillus casei [18]),MCD (Plasmodium berghei [19])
CN(Cc1cnc2nc(N)nc(N)c2n1)c1ccc(C(=O)N[C@@H](CCC(=O)O)C(=O)O)cc1 [METHOTREXATE],inactive,inactive,4,6e-05 µM,1.5 µM,5,Active,Active,143 µM,Active,0.01 µM,Active,Active,0.4 µM,0.002 µM,0.01 nM,> 640 mg/kg,0.17,>640 mg/kg
CCc1nc(N)nc(N)c1-c1ccc(Cl)cc1 [PYRIMETHAMINE],inactive,inactive,3,5.1 µM,12 µM,1300,inactive,Active,76 µM,inactive,10.5 µM,inactive,inactive,4 µM,0.008 µM,240 nM,10 mg/kg,0.05,40 mg/kg
Nc1nc(N)c2cc(Sc3ccc(Cl)cc3)ccc2n1,inactive,inactive,14.3,0.028 µM,0.4 µM,180,inactive,Active,0.4 µM,inactive,0.18 µM,inactive,inactive,0.028 µM,0.001 µM,10 nM,5 mg/kg,0.36,40 mg/kg
CC1(C)N=C(N)N=C(N)N1OCCCOc1cc(Cl)c(Cl)cc1Cl,inactive,inactive,267,0.021 µM,0.8 µM,190,inactive,Active,1.7 µM,inactive,0.019 µM,inactive,inactive,0.003 µM,0.0001 µM,400 nM,20 mg/kg,19,160 mg/kg
Nc1nc(N)c2cc(SCc3ccc(Cl)cc3)ccc2n1,inactive,inactive,28,0.2 µM,1.4 µM,25,inactive,Active,2.9 µM,inactive,1 µM,inactive,inactive,0.05 µM,0.04 µM,40 nM,320 mg/kg,0.2,640 mg/kg
CC(C)c1nc2nc(N)nc(N)c2nc1C(C)C,inactive,inactive,7,3.2 µM,0.5 µM,60,inactive,Active,8.1 µM,inactive,0.3 µM,inactive,inactive,0.07 µM,0.005 µM,500 nM,640 mg/kg,0.16,640 mg/kg
CCN1CCCC(Nc2cc(C)nc(NC(=N)Nc3ccc(Cl)c(Cl)c3)n2)C1 (centres undefined),Active,Active,1,65.1 µM,39 µM,0.53,Active,Active,85 µM,Active,121 µM,Active,Active,32 µM,227 µM,55700 nM,20 mg/kg,0.85,40 mg/kg
N=C(N)N/N=C(\c1ccc(F)cc1)c1ccc(C(F)(F)F)cc1,Active,Active,1,31 µM,21 µM,0.6,Active,Active,17 µM,Active,35 µM,Active,Active,22 µM,64 µM,30000 nM,40 mg/kg,1,160 mg/kg
ClC(Cl)(Cl)c1ccc(C(Cl)(Cl)Cl)cc1,Active,Active,2,1000 µM,2000 µM,1,Active,Active,262 µM,Active,1900 µM,Active,Active,959 µM,2000 µM,990000 nM,640 mg/kg,1,640 mg/kg
COc1cc(Cc2cnc(N)nc2N)cc(OC)c1OC [TRIMETHOPRIM],inactive,inactive,6,0.19 µM,67.5 µM,15,inactive,Active,0.4 µM,inactive,1.2 µM,inactive,inactive,11.7 µM,0.08 µM,17 nM,> 640 mg/kg,0.09,>640 mg/kg
Nc1ncc(Cc2ccc3c(c2)OCO3)c(N)n1,inactive,inactive,7.3,0.94 µM,90.1 µM,96.8,inactive,Active,45 µM,inactive,24.2 µM,inactive,inactive,12.3 µM,0.25 µM,250 nM,640 mg/kg,0.27,640 mg/kg

# Source: ChEMBL document CHEMBL3272032, “Antifolate studies. Activities of 40 potential antimalarial compounds against sensitive and chlorguanide triazine resistant strains of folate-requiring bacteria and Escherichia coli” (J Med Chem, 1977)
